Screening data deposited in PubChem BioAssay by several laboratories.
Hits are enriched below; roughly 1.9% of the tested compounds scored in any of these assays.
NadD block = inhibitors of Staphylococcus aureus NadD. 0.78% of 360,000 active. inhibition, % at 20 µM. AID 602399. purified NadD enzyme, colorimetric absorbance read-out; in the data active = inhibition above about 26%
Rin1 Abl inh = inhibitors of human Rin1-Abl protein interaction | P00519+Q13671 | TR-FRET Rin1/Abl binding, biochemical | inhibition, % at 7.35 µM | 0.4% of 360,000 active; in the data active = inhibition above about 5%, passing the limit was not always enough
ABHD5-PLIN5 inh = inhibitors of human ABHD5-perilipin-5 interaction; Split G. princeps luciferase complementation, luminescence, 4 h; inhibition, % at 4 µM; 0.78% of 360,000 active;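 active = inhibition above the mean inhibition across every tested compound plus 3 SD, cut at about 22% in these data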
XiGFP reactiv = X-chromosome reactivation activator | XiGFP mouse fibroblasts, % GFP-positive cells imaging, 3 d; cells co-treated with 5-aza-dC sensitizer; scaled so ellipticine positive control = 100% | activation, % at 7.58 µM | 0.055% of 360,000 active | AID 743238;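 active = mean normalized replicate activation at least 10% and every replicate at or above 10%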
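Assay system – SV40-immortalized XiGFP fibroblast cells, line 68-5-11 · Buffer or medium – DMEM supplemented with 5-aza-dC as sensitizing agent · Dosing – one concentration, pinned · Benchmarks – positive control ellipticine, 6 µM final · Times – 3 days compound exposure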
Rpn11 block = Rpn11 (human) deubiquitinase inhibition. human 26S proteasome, Ub4-pepOG fluorescence polarization; 20S core pre-blocked with epoxomicin. 0.59% of 360,000 active. inhibition, % at 20 µM;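 active = inhibition at 20 µM, scaled to each plate's controls, above about 33%, limit read from the data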
Target sequence (O00487 whole entry, looked up): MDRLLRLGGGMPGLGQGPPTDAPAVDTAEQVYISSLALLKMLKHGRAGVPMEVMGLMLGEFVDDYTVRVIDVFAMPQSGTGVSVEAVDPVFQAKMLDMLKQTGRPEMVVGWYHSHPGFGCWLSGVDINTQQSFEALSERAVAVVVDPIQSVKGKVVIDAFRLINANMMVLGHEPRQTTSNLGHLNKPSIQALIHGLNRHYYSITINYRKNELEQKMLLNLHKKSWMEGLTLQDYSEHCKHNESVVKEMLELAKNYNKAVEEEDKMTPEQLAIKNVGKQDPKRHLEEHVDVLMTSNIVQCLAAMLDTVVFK
Rpn11 confirm = Rpn11 inhibition confirmation, single concentration. purified human 26S proteasome, Ub4-pepOG fluorescence polarization; proteasome pretreated with epoxomicin. inhibition, % at 20 µM. 29% of 1,900 active. AID 602318. shares compounds with Rpn11 block
MMP-2 inh = blocks human MMP-2, flagging nonselective RPN11 hits | 4% of 1,900 active | shares compounds with Rpn11 block | recombinant MMP-2, FRET peptide cleavage fluorescence | inhibition, % at 20 µM;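 also: human MMP-2 activated beforehand with APMA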
Thrombin FP = counter-screen for RPN11 inhibitors: inhibition of bovine thrombin; shares compounds with Rpn11 block; bovine thrombin cleavage of Ub4-pepOG, fluorescence polarization; inhibition, % at 20 µM; 13% of 1,900 active;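 active = mean inhibition at least 40% at 20 µM, or signal 3 deviations below plate average, so some actives read negative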
A number is an active result; . = inactive; ? = inconclusive; / = not tested or not shown; + = active, no number. Rule as the data show it, unless noted: active = inhibition above about 40%; inactive = the rest.

SMILES	NadD block	Rin1 Abl inh	ABHD5-PLIN5 inh	XiGFP reactiv	Rpn11 block	Rpn11 confirm	MMP-2 inh	Thrombin FP
NC(=O)C[n+]1ccc(/C=N/O)cc1	.	.	.	.	.	/	/	/
CCC(=O)Nc1ccc2c(c1)C(=O)N(C)C[C@@H](OC)[C@H](C)CN(C(=O)C1CCC1)[C@@H](C)CO2	/	/	/	.	/	/	/	/
O=C(CSc1nc(-c2ccc(F)cc2)nc2c1Cc1ccccc1O2)Nc1cccc(C(=O)O)c1	.	.	.	.	+	.	.	82
CO[C@H]1CN(C)C(=O)c2cc(NC(=O)Nc3ccccc3)ccc2OC[C@H](C)N(C(=O)CC2CC2)C[C@@H]1C	/	/	/	.	/	/	/	/
C[C@@H]1CN([C@@H](C)CO)S(=O)(=O)c2ccc(-c3ccncc3)cc2O[C@H]1CN(C)C(=O)C1CCC1	/	/	/	.	/	/	/	/
CSc1ccc(/C=N/NC(=O)c2ccc(C)c(C)c2)cc1	.	.	.	.	60.6	.	.	.
CCOc1ccc(CCNC(=O)c2nnn(CC(=O)Nc3ccc(C)cc3)c2N)cc1OCC	.	.	.	/	84	87	.	.
CCc1nc(C)cn1S(=O)(=O)c1ccc([N+](=O)[O-])cc1	.	.	.	?	.	/	/	/
CCn1nnnc1NCc1ccc(N2CCCC2)cc1	.	.	.	/	59	.	.	.
COc1ccc(/C=C2\SC(=S)N(CC(=O)Nc3nnc(C)s3)C2=O)cc1	.	.	.	.	40.6	.	.	.
CSc1sc(-c2nnc(SCC(=O)Nc3ccc(Cl)cc3)n2C)c2c1C=CCC2	.	.	.	.	40	.	.	.
CSC1=NC(C)(C)C=C(/C=C/c2ccc(Cl)cc2Cl)N1	.	.	.	.	.	/	/	/
Cc1cc(-c2ccc(S(=O)(=O)N(C)c3ccc(C)c(C)c3)s2)on1	.	.	.	.	40	43	.	40
O=C(/C=C/c1cccnc1)c1ccccc1O	.	.	.	.	.	/	/	/
N#CC(=Cc1ccc(O)cc1)C(N)=C(C#N)C#N	.	.	.	.	.	/	/	/
COc1cc2sc3cc(NCC[C@@H]4CCCN4C)ccc3c(=O)c2cc1OC	.	.	.	.	57	.	.	.
N#CNC(=Nc1cccc(F)c1)SCc1cccc(F)c1	.	.	.	.	.	/	/	/
CCOC(=O)C1=C(C)OC(=CC=Cc2ccccc2)C1=O	.	.	.	.	.	/	/	/
COc1ccc(CC(=O)Nc2ccc(-c3noc(-c4ccc(Cl)cc4)n3)cc2)cc1	.	.	.	/	98	.	.	.
COCC(=O)N1CC2(C1)CN(C(=O)c1ccccn1)[C@@H](CO)c1c2c2ccc(OC)cc2n1C	/	/	/	.	/	/	/	/
CS(=O)(=O)c1ccc(Sc2nc3ccccc3[nH]2)c([N+](=O)[O-])c1	.	.	.	/	.	/	/	/
C[C@H](CO)N1C[C@H](C)[C@H](CN(C)C)Oc2c(NC(=O)Nc3cccc4ccccc34)cccc2C1=O	/	/	/	.	/	/	/	/
COc1ccc(N(CC(=O)NCc2ccc3c(c2)OCO3)S(=O)(=O)c2ccccc2[N+](=O)[O-])c(OC)c1	.	.	.	.	56	.	.	.
O=c1c2cc(F)ccc2sn1-c1ccccc1Cl	.	.	.	.	.	/	/	/
N=C1/C(=C\c2ccc(SCc3ccccc3)o2)C(=O)N=C2SC(CC(=O)N3CCOCC3)=NN12	.	.	.	.	41	.	.	.
SMILES	NadD block	Rin1 Abl inh	ABHD5-PLIN5 inh	XiGFP reactiv	Rpn11 block	Rpn11 confirm	MMP-2 inh	Thrombin FP
CCn1cc(C(=O)O)c(=O)c2cc(F)c(N/N=C/c3ccccc3[N+](=O)[O-])cc21	.	.	.	.	100	.	.	.
Cn1cc(CN2CCCC(C(=O)Nc3cccc(-c4cc5ccccc5[nH]4)c3)C2)cn1 (stereo not drawn)	.	.	.	.	.	/	/	/
N#CNC(=Nc1cccc(F)c1)SCc1ccccc1	.	.	.	.	47	.	.	.
N#CCC(=O)c1ccccc1Oc1ccc(Cl)cc1	.	.	.	.	65	.	.	.
COC(=O)N(C)C[C@H]1OCc2cn(nn2)CCCC(=O)N([C@@H](C)CO)C[C@H]1C	/	/	/	.	/	/	/	/
COC(=O)c1sc2nc(CN3CCN(c4cccc(C(F)(F)F)c4)CC3)[nH]c(=O)c2c1C	.	.	.	.	62	.	.	.
O=C1c2ccccc2/C(=C\c2ccc(Br)s2)N1c1ccccc1	.	.	.	.	41	.	.	.
O=C1c2ccccc2C(=O)c2c(O)c(O)cc(O)c21	.	.	.	.	.	/	/	/
Cc1ccc(C2CC(=O)C=C(Nc3ccc(Cl)cc3)C2)cc1 (stereo not drawn)	.	.	.	.	85	.	.	.
CNc1ccc(Br)cc(C(=O)/C=C/c2cccc(OC)c2OC)c1=O	.	.	.	/	.	/	/	/
CCCNC(=O)N1C[C@@H](C)[C@H](OC)CN(C)C(=O)c2ccc(NS(C)(=O)=O)cc2OC[C@@H]1C	/	/	/	.	/	/	/	/
O=C1N/C(=N/Nc2ccccc2)S/C1=C\c1ccccc1	.	.	.	/	66	.	.	.
Cc1cc(C)cc(NC(=O)Cn2nnc(C(=O)NCc3ccc4c(c3)OCO4)c2N)c1	.	.	.	.	157	101	.	.
Cc1ccc(CSc2nnc(SCC(=O)N/N=C/c3c[nH]c4ccccc34)s2)cc1	.	.	.	.	112	93	.	.
COCCn1c(SCC(=O)c2c[nH]c3ccccc23)nnc1-c1ccncc1	.	.	.	/	.	/	/	/
O=C(CCl)NCCN1C(=O)S/C(=C\c2cccnc2)C1=O	.	.	.	.	46	53	.	.
c1ccc(CNc2nc(NCc3cccs3)nc3ccsc23)cc1	.	.	.	.	.	/	/	/
CCC(=O)N1CC2(C1)[C@H](c1ccccc1)[C@H](CO)N2C(=O)c1cccnc1	/	/	/	.	/	/	/	/
CCCCC(=O)N(Cc1ccc(F)cc1)C1CCS(=O)(=O)C1 (stereo not drawn)	.	.	.	.	36	.	.	.
COc1ccccc1/C=C\C=N\n1c(-c2ccc(Cl)cc2)n[nH]c1=S	.	.	.	.	.	/	/	/
Cc1nc(-c2ccc(C(=O)Nc3ccc(F)cc3)cc2)cs1	.	.	.	.	61	.	.	.
CCCOc1ccc(C(=O)NC(=S)N2CCN(c3cc4c(cc3F)c(=O)c(C(=O)O)cn4CC)CC2)cc1	.	.	.	.	154	.	.	.
Cc1c(Cc2ccccc2)sc(NC(=O)/C=C/c2cccc3ccccc23)c1C(N)=O	.	.	.	.	37.5	.	.	.
